Consider 70 compounds from ChEMBL document CHEMBL4513216, “Probing the Open Global Health Chemical Diversity Library for Multistage-Active Starting Points for Next-Generation Antimalarials” (ACS Infect Dis, 2020).

A short description of this data set: Toxicity liver stage against HepG2, at 10uM. Type of data set: cell-based. Also on record: test concentration 10 uM, cell line HepG2-A16-CD81EGFP. To be noted: human, HepG2-A16-CD81EGFP cells; read-out: INHIBITION
The method, boiled down:
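Uninfected HepG2-A16-CD81EGFP cells, 3 × 10^3 per well, 1536-well, plated on prespotted compound at 10 μM final, parasite-free screening media added to match infected plates; puromycin 10 μM positive, DMSO 0.5% negative; run in parallel with 48 h PbLuc assay at 37 °C, 5% CO2; viability by CellTiter-Glo luminescence, normalized to controls.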
With `COCCNC(=O)N1CCN(C(C)C(=O)NC(C)C)CC1` (stereo not given), the cytotoxicity at 10 µM was 10.6%.

In the case of `COc1cccc(-c2cc(C3CCCNC3)ccn2)c1` (stereo not given), the cytotoxicity at 10 µM turned out to be 0.207%.

As for `Cc1ccccc1CCC1CCCN(Cc2nnc(-c3ccco3)o2)C1` (stereo not given), the cytotoxicity at 10 µM was -116%.

As to `CN(C)C(=O)c1coc(COc2ccccc2)n1`, the cytotoxicity at 10 µM is -7.3%.

In the case of `O=C(CN1CCOC(Cn2cccn2)C1)Nc1nccs1` (stereo not given), the cytotoxicity at 10 µM is 3.64%.

For the compound `Cc1ccc(C(=O)N2CCCc3c(c(=O)n(C)n3C)C2)o1`, the cytotoxicity at 10 µM was 5.92%.

On to `Cc1ccc2nc(CNc3ccccc3C(=O)NC3CC3)cn2c1`, for which the cytotoxicity at 10 µM amounted to 3.16%.

In the case of `CN(CCCN1CCOCC1)[C@@H]1c2ccccc2C2(CCNCC2)[C@H]1O`, the cytotoxicity at 10 µM is -3.12%.

For `CCC(C)(C)NC(=O)CN(Cc1cccc(O)c1)C1CCC(O)CC1` (stereo not given), the cytotoxicity at 10 µM is -2.22%.

Turning to `CCn1cnnc1CNC(=O)C1CCCN(Cc2cccc(F)c2)C1` (stereo not given), the cytotoxicity at 10 µM worked out at 3.5%.

As to `CS(=O)(=O)c1nnc(NC(=O)CCc2cccc(Cl)c2)[nH]1`, the cytotoxicity at 10 µM is -20.4%.

`CC(C)c1nn(C)c(N2CCOCC2)c1CNC(C)c1cccs1` (stereo not given): the cytotoxicity at 10 µM is -5.06%.

As for `CCN1CC[C@@]2(C(=O)N(C)C)CCN(C(=O)Cc3ccccc3)CC[C@@H]12`, the cytotoxicity at 10 µM was 4.65%.

On to `COCc1ccc(C(=O)N2CCC(c3nccn3CC3CC3)CC2)o1`, for which the cytotoxicity at 10 µM was -2.81%.

For the compound `Cc1ccc(CN2C[C@@H]3COC[C@H](C(=O)N4CCCCO4)[C@@H]3C2)o1`, the cytotoxicity at 10 µM is 3.37%.

As for `Cc1nn(C)c(N(C)C)c1CNCc1nnc2n1CCCCC2`, the cytotoxicity at 10 µM is -5.68%.

In the case of `Cn1ccnc1SCC(=O)NCCC1CCCO1` (stereo not given), the cytotoxicity at 10 µM is -2.49%.

Turning to `Cc1nc(CN2CCc3ncnc(-c4cccnc4)c3CC2)cs1`, the cytotoxicity at 10 µM is 7.51%.

`CC(C)=CCN1CCN(CCCOc2ccccc2)[C@H]2CS(=O)(=O)C[C@H]21`: the cytotoxicity at 10 µM is -8.34%.

Take `CN1CCC(c2cccc(C(=O)N(C)C)n2)CC1`: the cytotoxicity at 10 µM worked out at 4.53%.

Take `Cc1ccc(=O)n(CC(=O)N2CCCC(c3nc(C)c(C)s3)C2)n1` (stereo not given): the cytotoxicity at 10 µM was -3.06%.

Regarding `CCn1c(CN(C)C)nnc1C1CCN(Cc2cnc(C)nc2)CC1`, the cytotoxicity at 10 µM was 4.6%.

As to `CC(C(=O)N1CCOCC1)n1cc(Br)cn1` (stereo not given), the cytotoxicity at 10 µM came out at 14.1%.

As for `Cc1ccc(C(=O)NC2CCCN(CC(N)=O)C2)c(=O)[nH]1` (stereo not given), the cytotoxicity at 10 µM is 0.601%.

Consider `Cc1cc(C(=O)N2CCC3(CC(=O)NC3=O)C2)c(-c2ccccc2)o1` (stereo not given), for which the cytotoxicity at 10 µM is -3.15%.

Regarding `Cc1cc2ncn(C[C@]3(O)CCCN4CCCC[C@@H]43)c2cc1C`, the cytotoxicity at 10 µM was -2.42%.

In the case of `O=C(C1CCC1)N1CCN(Cc2cccnc2)[C@H]2CS(=O)(=O)C[C@H]21`, the cytotoxicity at 10 µM was 1.02%.

For `O[C@H]1CN(Cc2cccc(C(F)(F)F)c2)CC[C@@]12CCCO2`, the cytotoxicity at 10 µM was -19.6%.

Take `CCN(C(=O)CN1CCCC1c1ccc(F)cc1)c1ccccc1C` (stereo not given): the cytotoxicity at 10 µM came out at 5.42%.

On to `CC(SCCC(=O)NC(N)=O)c1ccccc1F` (stereo not given), for which the cytotoxicity at 10 µM was 5.87%.

Take `CC(=O)Nc1nc(C(=O)NC(C)c2ccc(F)c(F)c2)cs1` (stereo not given): the cytotoxicity at 10 µM is -5.39%.

For the compound `Cc1nn(C)c2c(NCc3ccncc3)nc(C3CC3)nc12`, the cytotoxicity at 10 µM is -4.17%.

`Cc1nc(CN2C[C@H]3C[C@H](C(=O)NCC4CC4)N(C)[C@H]3C2)cs1`: the cytotoxicity at 10 µM was -5.13%.

Take `CCC(CC)(CNC(=O)OC(C)(C)C)NC(=O)C1CCCO1` (stereo not given): the cytotoxicity at 10 µM turned out to be 1.41%.

Take `Cc1nc(CN(Cc2cccs2)C2CCS(=O)(=O)C2)oc1C` (stereo not given): the cytotoxicity at 10 µM was -6.46%.

Regarding `c1cncc(OCc2nnn3c2CN(Cc2ccsc2)CCC3)c1`, the cytotoxicity at 10 µM is -4.34%.

Turning to `COc1ccc2nnc(CCCC(=O)NCCc3ccccn3)n2n1`, the cytotoxicity at 10 µM is -9.49%.

Take `Cc1ccc(NC(=O)CNc2cccc(C(N)=O)c2C)c(C)c1`: the cytotoxicity at 10 µM is 17.6%.

Take `Cc1nc2cc(O)nn2c(C)c1CCC(=O)N(C)Cc1ccccc1`: the cytotoxicity at 10 µM was -141%.

With `COc1ccc(CNC2CCCN(Cc3noc(C)n3)C2)cc1F` (stereo not given), the cytotoxicity at 10 µM was -12.5%.

For `CN(CCc1noc(C2CC2)n1)C(=O)C1(N2CCCC2)CCCC1`, the cytotoxicity at 10 µM is -146%.

`CC(C)Cc1cc(C(=O)NCC(O)c2ccc(F)cc2)n(C)n1` (stereo not given): the cytotoxicity at 10 µM is -2.96%.

Take `FC(F)Sc1ccc(NCc2nnc(C3CC3)o2)cc1`: the cytotoxicity at 10 µM was found to be 14.7%.

`Cc1oncc1C(=O)N1C[C@H](OCc2ccccn2)[C@H]2OCCC[C@H]21`: the cytotoxicity at 10 µM is -0.385%.

Take `CC1(NC(=O)Cc2csc(-c3cccc(Cl)c3)n2)CCS(=O)(=O)C1` (stereo not given): the cytotoxicity at 10 µM is -3.61%.

`COc1cc(N2CCC3(CCN(Cc4cccnc4)C3=O)C2)ncn1` (stereo not given): the cytotoxicity at 10 µM was -107%.

On to `O=S(=O)(C1CC1)N1CC[C@H](OCC2CC2)[C@@H]1Cc1ccncc1`, for which the cytotoxicity at 10 µM amounted to 7.67%.

For the compound `Cc1cccc(CNC(Cc2ccsc2)c2nc(C)c(C)s2)n1` (stereo not given), the cytotoxicity at 10 µM is -0.52%.

On to `CCN(CC)C(C)CNC(=O)c1cccnc1Oc1cccnc1` (stereo not given), for which the cytotoxicity at 10 µM is -2.09%.

`CCN(CC1CCOC1)C(=O)NCc1nnc2n1CCC2` (stereo not given): the cytotoxicity at 10 µM came out at 13.6%.

Take `CCS(=O)(=O)N1C[C@@H](C(=O)NC(C)C)[C@@]2(Cc3ccccc3C(=O)N2)C1`: the cytotoxicity at 10 µM came out at 1.11%.

Regarding `Cc1ccnn1-c1ccc(C(=O)N2CCN(c3cnccn3)CC2)cc1`, the cytotoxicity at 10 µM is -2.31%.

For the compound `CC(C)(C)C(Cn1ccnc1)NC(=O)NCc1ccco1` (stereo not given), the cytotoxicity at 10 µM is -1.85%.

Take `COCCN1CC2(CCCN(C(=O)NCCc3cccs3)C2)CCC1=O` (stereo not given): the cytotoxicity at 10 µM is -8.14%.

In the case of `CN(C)S(=O)(=O)N1CCN(C(=O)OC(C)(C)C)CC12CCCCC2`, the cytotoxicity at 10 µM was determined as 3.36%.

For the compound `Cc1nc2ccc(C(=O)N3CCn4c(nnc4C4CC4)C3)cc2nc1C`, the cytotoxicity at 10 µM is -3.22%.

Turning to `COc1ccc(OC2CCN(C(=O)[C@@H](N)Cc3c[nH]cn3)CC2)cc1`, the cytotoxicity at 10 µM was found to be 0.653%.

Consider `Cc1cccc(CN2C[C@@H](C)[C@@]3(CCN(CC(=O)N(C)C)C3=O)C2)c1`, for which the cytotoxicity at 10 µM was -0.979%.

In the case of `N#Cc1ccc(CNCCS(=O)(=O)N2CCc3ccccc32)cc1`, the cytotoxicity at 10 µM was -4.11%.

Take `O=C1CCCN1C1CCCN(CCn2cc(Cl)cn2)C1` (stereo not given): the cytotoxicity at 10 µM is -0.626%.

Regarding `O=C(Cc1ccccn1)N1CC[C@]2(C[C@@H](Oc3ncccc3F)CO2)C1`, the cytotoxicity at 10 µM was -5.79%.

In the case of `Cc1nc(CN2CCCC(Nc3ncnc4ccccc34)C2)no1` (stereo not given), the cytotoxicity at 10 µM came out at 50%.

Consider `CN(Cc1cccs1)S(=O)(=O)c1ccc(C(F)(F)F)nc1`, for which the cytotoxicity at 10 µM is -5.68%.

With `Cn1nc(CNc2ncccn2)c2c1CN(c1cnccn1)CC2`, the cytotoxicity at 10 µM is -107%.

In the case of `CC(C)CCC(=O)N1CC[C@@H]2[C@H](CC1)N(S(C)(=O)=O)CCS2(=O)=O`, the cytotoxicity at 10 µM stood at 3.7%.

On to `COCC1CCN(CCCc2cn[nH]c2)CC1`, for which the cytotoxicity at 10 µM was determined as 11.3%.

Turning to `COCC1COCCC12CCN(C(=O)CC1=CCCCC1)CC2` (stereo not given), the cytotoxicity at 10 µM was -1.86%.

On to `CC1CN(Cc2cccc(CN)c2)CCO1` (stereo not given), for which the cytotoxicity at 10 µM was -8.99%.

As for `COc1cccc(CNc2cc(C)nc(-c3ccncc3)n2)c1O`, the cytotoxicity at 10 µM came to 59.1%.

As to `CC(C)(O)CN1CCN(C(=O)c2cccc3cccnc23)CC1`, the cytotoxicity at 10 µM was -10.7%.
